According to ChEMBL document CHEMBL5260794, “Synthesis and biological evaluation of a new class of benzothiazines as neuroprotective agents” (Eur J Med Chem, 2017):
Activity calls are given as the source filed them. The calls are words filed in the database; no cut-off is given here.

How the values were obtained:
[1] = organism: Rattus norvegicus; assay: Neuroprotective activity against oxygen glucose deprivation/reperfusion-induced Wistar rat cortical brain assessed as reduction in glutamate release by measuring minimal effective concentration; type: functional
Outline: (§1)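 Male Wistar rat cortical slices (400 μm) in oxygenated ACSF, pH 7.4, 1 h at room temperature, then 30 min at 37 °C. OGD for 30 min in glucose-free ACSF with 11 mM sucrose under 95% N₂/5% CO₂. Compound added in the reoxygenation buffer. Glutamate and LDH release measured. Mean ± SEM of at least four experiments, ANOVA with Dunnett test.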

[2] = organism: Rattus norvegicus; assay: Neuroprotective activity against oxygen glucose deprivation/reperfusion-induced Wistar rat cortical brain assessed as concentration required to reduce LDH release by measuring efficacy window; type: functional; outline: as §1
[3] = organism: Rattus norvegicus; assay: Neuroprotective activity against oxygen glucose deprivation/reperfusion-induced Wistar rat cortical brain assessed as concentration required to reduce glutamate release by measuring efficacy window; type: functional; outline: as §1
[4] = organism: Rattus norvegicus; assay: Neuroprotective activity against oxygen glucose deprivation/reperfusion-induced Wistar rat cortical brain assessed as reduction in LDH release by measuring minimal effective concentration; type: functional; outline: as §1
[5] = organism: Rattus norvegicus; assay: Neuroprotective activity against oxygen glucose deprivation/reperfusion-induced Wistar rat cortical brain assessed as reduction in glutamate release relative to control; type: functional; set-up: concentration or dose not given beside the values; outline: as §1
[6] = organism: Rattus norvegicus; assay: Neuroprotective activity against oxygen glucose deprivation/reperfusion-induced Wistar rat cortical brain assessed as reduction in LDH release relative to control; type: functional; set-up: concentration or dose not given beside the values; outline: as §1
[7] = tested on: SH-SY5Y; assay: Neuroprotective activity against 6-OHDA-induced toxicity in human SH-SY5Y cells assessed as reduction in condensed and fragmented nuclei at 10 uM pretreated for 1 hr followed by 6-OHDA challenge measured after 2 hrs by DAPI staining based assay relative to control; conditions: time 3.0 hrs
[8] = tested on: SH-SY5Y; assay: Neuroprotective activity against 6-OHDA-induced toxicity in human SH-SY5Y cells assessed as increase in cell viability at 0.01 uM pretreated for 1 hr followed by 6-OHDA challenge measured after 2 hrs by MTT assay; type: functional, cell-based; conditions: time 3.0 hrs
Outline: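 SH-SY5Y cells (RPMI 1640, 10% FBS, 37 °C, 5% CO2, used in exponential growth) seeded 8 x 10⁴ cells/mL, attached 24 h, pre-incubated with compound 1 h, then 6-OHDA 55 μM for 2 h (6-OHDA freshly dissolved in nitrogen-gassed 5 μM ascorbic acid). Controls received medium with 5 μM ascorbic acid. Viability by MTT. Mean ± SEM of 4 independent experiments, each in triplicate or quadruplicate.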

[9] = tested on: SH-SY5Y; assay: Neuroprotective activity against glutamate-induced toxicity in human SH-SY5Y cells assessed as reduction in sub G0/G1 phase cells at 0.01 uM pretreated for 1 hr followed by glutamate challenge measured after 24 hrs by propidium staining based flow cytometry; type: functional, cell-based; conditions: time 25.0 hrs
Outline: (§2)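 Cells seeded 2.5 x 10⁵ cells/mL, pretreated with compound 1 h, then glutamate 50 mM for 24 h. Cells fixed in 70% ethanol (30 min, 4 °C), kept at -20 °C for at least 24 h, stained with propidium iodide and run on flow cytometer (563-607 nm band-pass). At least 1x10⁴ cells acquired per sample; sub-G0/G1 peak taken as apoptotic. Mean ± SEM, 4 independent experiments.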

[10] = tested on: SH-SY5Y; assay: Neuroprotective activity against 6-OHDA-induced toxicity in human SH-SY5Y cells assessed as condensed and fragmented nuclei at 0.01 uM pretreated for 1 hr followed by 6-OHDA challenge measured after 2 hrs by DAPI staining based assay relative to control; type: functional; conditions: time 3 hrs
[11] = tested on: SH-SY5Y; assay: Neuroprotective activity against glutamate-induced toxicity in human SH-SY5Y cells assessed as reduction in grade 2 to 3 toxicity at 0.01 uM pretreated for 1 hr followed by glutamate challenge measured after 24 hrs by phase-contrast light microscopic analysis; type: functional, cell-based; conditions: time 25.0 hrs
Outline: (§3)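 SH-SY5Y cells pretreated with compound 1 h, then glutamate 50 mM for 24 h. Morphology examined and photographed by phase-contrast microscopy. Scored on USP 28 grade scale 0-4, with grades based on cell rounding, loss of intracytoplasmic granules, lysis and empty areas between cells. Control wells received medium only.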

[12] = tested on: SH-SY5Y; assay: Neuroprotective activity against glutamate-induced toxicity in human SH-SY5Y cells assessed as reduction in ROS production at 0.01 uM by DCFH-DA staining based assay; type: functional, cell-based; conditions: time 24.0 hrs, TDE = time-dependent effect
Outline: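 Before treatment, SH-SY5Y cells loaded with DCFH-DA (5 μM, 30 min) and washed in PBS. Then 1 h compound pretreatment followed by glutamate 50 mM. Fluorescence read at 1 h or 24 h (ex 485, em 535 nm). Result expressed as % inhibition of glutamate-induced intracellular ROS. Mean ± SEM, 4 independent experiments in triplicate or quadruplicate.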

[13] = tested on: SH-SY5Y; assay: Neuroprotective activity against glutamate-induced toxicity in human SH-SY5Y cells assessed as reduction in cell rounding at 0.01 uM pretreated for 1 hr followed by glutamate challenge measured after 24 hrs by phase-contrast light microscopic analysis; type: functional, cell-based; conditions: time 25.0 hrs; outline: as §3
[14] = tested on: SH-SY5Y; assay: Neuroprotective activity against glutamate-induced toxicity in human SH-SY5Y cells assessed as cell viability at 0.01 uM pretreated for 1 hr followed by glutamate challenge measured after 24 hrs by MTT assay; type: functional; conditions: time 25 hrs, read-out: Activity
[15] = tested on: SH-SY5Y; assay: Neuroprotective activity against glutamate-induced toxicity in human SH-SY5Y cells assessed as reduction in condensed and fragmented nuclei at 0.01 uM pretreated for 1 hr followed by glutamate challenge measured after 24 hrs by DAPI staining based assay (reference value: 16.9 +/- 1.5%); type: functional, cell-based; conditions: time 25.0 hrs
[16] = tested on: SH-SY5Y; assay: Neuroprotective activity against glutamate-induced toxicity in human SH-SY5Y cells assessed as reduction in cell detachment at 0.01 uM pretreated for 1 hr followed by glutamate challenge measured after 24 hrs by phase-contrast light microscopic analysis; type: functional, cell-based; conditions: time 25.0 hrs; outline: as §3
[17] = tested on: SH-SY5Y; assay: Neuroprotective activity against glutamate-induced toxicity in human SH-SY5Y cells assessed as reduction in ROS production measured after 24 hrs by DCFH-DA staining based assay; type: functional, cell-based; conditions: dose 0.1-10 µM
Outline: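 Human SH-SY5Y neuroblastoma cells were preloaded with DCFH-DA (5 μM, 30 min) and washed in PBS. They were then pretreated for 1 h with compound (0.1-10 μM; DMSO stock diluted in PBS, final DMSO <0.01%) and challenged with glutamate (50 mM). Fluorescence (ex 485/em 535 nm) was read at 24 h and expressed as % inhibition of glutamate-induced ROS. Data are mean ± SEM of 4 experiments run in triplicate or quadruplicate.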

[18] = tested on: SH-SY5Y; assay: Neuroprotective activity against glutamate-induced toxicity in human SH-SY5Y cells assessed as reduction in cell shrinkage at 0.01 uM pretreated for 1 hr followed by glutamate challenge measured after 24 hrs by phase-contrast light microscopic analysis; type: functional, cell-based; conditions: time 25.0 hrs; outline: as §3
[19] = tested on: SH-SY5Y; assay: Neuroprotective activity against glutamate-induced toxicity in human SH-SY5Y cells assessed as increase in S phase cells at 0.01 uM pretreated for 1 hr followed by glutamate challenge measured after 24 hrs by propidium staining based flow cytometry; type: functional, cell-based; conditions: time 25.0 hrs; outline: as §2
[20] = tested on: SH-SY5Y; assay: Neuroprotective activity against glutamate-induced toxicity in human SH-SY5Y cells assessed as reduction in G0/G1 phase cells at 0.01 uM pretreated for 1 hr followed by glutamate challenge measured after 24 hrs by propidium staining based flow cytometry; type: functional, cell-based; conditions: time 25.0 hrs; outline: as §2

| SMILES | MEC [1] | Efficacy [2] | Efficacy [3] | MEC [4] | Activity [5] | Activity [6] | further results |
| --- | --- | --- | --- | --- | --- | --- | --- |
| CCN(CC)/C(C)=N/C1=Nc2ccc(OC(F)(F)F)cc2CS1 | inactive | inactive | inactive | inactive | inactive | inactive |  |
| CN/C(C)=N/C1=Nc2ccccc2SC1 | 0.1 µM | 100 µM | 0.1 µM | 100 µM | 25.5% | 33.2% |  |
| CN/C(C)=N/C1=Nc2ccccc2CS1 | 5 µM | 1 µM | 5 µM | 0.1 µM | 43.6% | 40.1% | Activity [7]: Active |
| CCCNC(=S)NC1=Nc2ccccc2CS1 | 0.001 µM | inactive | 0.001 µM | inactive | 45.7% | inactive |  |
| NC1=Nc2ccc(OC(F)(F)F)cc2CS1 | 0.001 µM | inactive | 0.001 µM | inactive | 69.1% | inactive |  |
| C/C(=N\C1=Nc2ccccc2CS1)N(C)C | 0.01 µM | 0.01 µM | 0.01 µM | 0.01 µM | 72.7% | 78.4% |  |
| CCCN(CCC)/C(C)=N/C1=Nc2ccccc2SC1 | inactive | 10 µM | inactive | 10 µM | inactive | 53.5% |  |
| CCCN(CCC)/C(C)=N/C1=Nc2ccc(OC(F)(F)F)cc2CS1 | 0.01 µM | 0.1 µM | 0.01 µM | 0.1 µM | 17.8% | 31% |  |
| Nc1nc2ccc(OC(F)(F)F)cc2s1 [RILUZOLE] |  |  |  |  |  |  | Activity [8]: Active; Activity [9]: Active; Activity [10]: >20%; Activity [11]: Active; Activity [12]: Tde; Activity [13]: Active; viability at 0.01 µM [14]: 65%; Activity [15]: Active; Activity [16]: Active; Activity [17]: Dose-Dependent Effect; Activity [18]: Active; Activity [19]: Active; Activity [20]: Active |
| C/C(=N\C1=Nc2ccccc2SC1)N(C)C | inactive | inactive | inactive | inactive | inactive | inactive |  |
| CCN(CC)/C(C)=N/C1=Nc2ccccc2SC1 | inactive | inactive | inactive | inactive | inactive | inactive |  |
